Experiment [1] deals with Salmonella enterica. Nature of the experiment: Binding affinity to Salmonella enterica Threonyl-tRNA synthetase assessed as change in melting temperature at 0.5 mM incubated for 10 mins by SYPRO orange dye-based thermal shift assay. The essentials:
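SeThrRS 8 μM in 100 mM HEPES pH 7.5, 150 mM NaCl, 4× SYPRO orange, with 0.5 mM compound or 0.5% DMSO blank; 25 °C for 10 min, then ramped 25 to 95 °C at 1 °C/min, fluorescence read every 30 s. Tm fitted from melt curve; ΔTm = with minus without compound; mean of three independent experiments.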

Experiment [2] has as its system Salmonella enterica. Nature of the experiment: Inhibition of Salmonella enterica Threonyl-tRNA synthetase assessed as reduction in aminoacylation activity at 100 uM using L-threonine as substrate incubated for 3 hrs by Kinase-glo luminescence assay relative to control. The essentials:
(§1)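 3 h at room temperature, stopped with Kinase-Glo, luminescence read. Inhibition % = (RLU compound − RLU blank)/(RLU no-enzyme − RLU blank) × 100, at 100 μM compound. IC50 run for compounds above 50% inhibition at 100 μM, fitted as 100/(1+([I]/IC50)^B). Mean of three independent assays.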
Background: Kinase-Glo measures the ATP left after a reaction by luminescence.

In experiment [3] the test system is Salmonella enterica. The experiment can be described thus: Antibacterial activity against Salmonella enterica 87 assessed as reduction in bacterial growth incubated for 18 hrs by CLSI based broth microdilution assay. It counts as functional. The essentials:
(§2)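 Broth microdilution per CLSI; compounds in 2-fold dilutions starting from 256 μg/mL. Defined medium: M9 with 0.4% glucose plus 100 μM of all canonical amino acids. MIC read as growth end point.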
A general note: Broth dilution looks for growth in wells or tubes with falling amounts of substance.

Experiment [4] deals with Staphylococcus aureus. The experiment can be described thus: Antibacterial activity against Staphylococcus aureus ATCC 29213 assessed as reduction in bacterial growth incubated for 18 hrs by CLSI based broth microdilution assay. The class given is functional. The essentials:
as §2

In a further experiment the test system is Escherichia coli. The experiment can be described thus: Antibacterial activity against Escherichia coli ATCC 25922 assessed as reduction in bacterial growth incubated for 18 hrs by CLSI based broth microdilution assay. The class given is functional. The essentials: as §2
Experiment [5] relates to Salmonella enterica. The experiment can be described thus: Potency index, ratio of IC50 of parent compound to IC50 of compound for inhibition of Salmonella enterica Threonyl-tRNA synthetase assessed as reduction in aminoacylation activity using L-threonine as substrate incubated for 3 hrs by Kinase-glo luminescence assay.
For experiment [6], the system named is Salmonella enterica. The experiment can be described thus: Inhibition of Salmonella enterica Threonyl-tRNA synthetase assessed as reduction in aminoacylation activity at 10 uM using increasing concentration of ATP as substrate incubated for 3 hrs by Kinase-glo luminescence assay. The essentials: (§3)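 Aminoacylation by SeThrRS followed as ATP consumption (Kinase-Glo luminescence) after 3 h at room temperature. Inhibitor held at 10 μM while one substrate (L-Thr, tRNA^Thr or ATP, per line) was raised stepwise to test competition. Other components as in the standard assay.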

A short description of experiment [7]: Inhibition of Salmonella enterica Threonyl-tRNA synthetase assessed as reduction in aminoacylation activity using L-threonine as substrate incubated for 3 hrs by Kinase-glo luminescence assay. The essentials:
as §1

Experiment [8] relates to Salmonella enterica. The experiment can be described thus: Inhibition of Salmonella enterica Threonyl-tRNA synthetase assessed as reduction in aminoacylation activity at 10 uM using increasing concentration of L-threonine as substrate incubated for 3 hrs by Kinase-glo luminescence assay. Put shortly:
as §3

The test system of a further experiment is Enterococcus faecalis. Nature of the experiment: Antibacterial activity against Enterococcus faecalis ATCC 29212 assessed as reduction in bacterial growth incubated for 18 hrs by CLSI based broth microdilution assay. It counts as functional. The essentials: as §2
In the next experiment the test system is Pseudomonas aeruginosa. The experiment can be described thus: Antibacterial activity against Pseudomonas aeruginosa ATCC 27853 assessed as reduction in bacterial growth incubated for 18 hrs by CLSI based broth microdilution assay. The class given is functional. Put shortly: as §2
A short description of experiment [9]: Binding affinity to Salmonella enterica Threonyl-tRNA synthetase at 200 uM by isothermal titration calorimetry. The essentials:
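ITC: 20 μM SeThrRS in cell, 200 μM ligand in syringe, both in 20 mM HEPES pH 7.5, 150 mM NaCl. First injection 5 μL, then 24 × 10 μL at 180 s spacing. Ligand-into-buffer isotherm subtracted as baseline; one-site model fit gives Kd, ΔH, ΔS, N.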

Experiment [10] has as its system Salmonella enterica. The experiment can be described thus: Inhibition of Salmonella enterica Threonyl-tRNA synthetase assessed as reduction in aminoacylation activity at 10 uM using increasing concentration of t-RNAthr as substrate incubated for 3 hrs by Kinase-glo luminescence assay. Put shortly: as §3
Experiment [11] has as its system Staphylococcus aureus. The experiment can be described thus: Antibacterial activity against methicillin-resistant Staphylococcus aureus R3708 assessed as reduction in bacterial growth incubated for 18 hrs by CLSI based broth microdilution assay. The class given is functional. Put shortly:
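Broth microdilution under CLSI conditions, with 2-fold compound dilutions starting at 256 μg/mL. Medium was M9 with 0.4% glucose, supplemented with 100 μM of all canonical amino acids.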

≈ marks a conversion by molar mass, not a printed value. Calls of active or inactive are those of the source. The calls are words filed in the database; no cut-off is given here. Bounds are passed on as bounds.

The ΔTm is the change in melting temperature against a reference sample. By inhibition is commonly meant the relative decrease from the control value, in per cent. On to `N[C@@H](CO)C(=O)NC/C=C/Cn1cnc2cc(Cl)c(Cl)cc2c1=O`, for which the ΔTm in the experiment on Salmonella enterica [1] turned out to be 0.6 °C. Besides, the inhibition in the experiment with Salmonella enterica [2] is 2%.

As to `O=C1CC[C@H](C(=O)NC/C=C/Cn2cnc3cc(Cl)c(Cl)cc3c2=O)N1`, the ΔTm in the experiment with Salmonella enterica [1] is -0.2 °C. For the same compound, in the experiment on Salmonella enterica [2], the inhibition came to 0%.

Turning to `CC(C)(O)[C@H](N)C(=O)NC/C=C/Cn1cnc2cc(Cl)c(Cl)cc2c1=O`, the ΔTm in the experiment with Salmonella enterica [1] was 0.9 °C. For the same compound, the inhibition in the experiment on Salmonella enterica [2] is 0%.

For orientation: MIC means the lowest concentration found to suppress growth. By IC50 is commonly meant the concentration that inhibits the measured activity by half. As usually defined, the Kd is the equilibrium constant for the complex coming apart. Low readings indicate higher affinity, high ones lower affinity. Turning to `CN[C@H](C(=O)NC/C=C/Cn1cnc2cc(Cl)c(Cl)cc2c1=O)[C@@H](C)O`, the shift in melting temperature (ΔTm) with Salmonella enterica [1] worked out at 28.4 °C. Moreover, the MIC with Salmonella enterica [3] turned out to be 16 µg/mL (≈ 40.1 µM); with Staphylococcus aureus [4] it was 32 µg/mL (≈ 80.1 µM); in the experiment on Escherichia coli, 16 µg/mL (≈ 40.1 µM); in the experiment on Enterococcus faecalis, 32 µg/mL (≈ 80.1 µM); in the experiment with Pseudomonas aeruginosa, 32 µg/mL (≈ 80.1 µM); in the experiment with Staphylococcus aureus [11], 32 µg/mL (≈ 80.1 µM). The Ratio IC50 in the experiment on Salmonella enterica [5] turned out to be 3. The inhibition entry in the experiment with Salmonella enterica [6], in the experiment on Salmonella enterica [8] and with Salmonella enterica [10] was “Active” each time. Further, the IC50 in [7] came to 500 nM. For the same compound, in the experiment with Salmonella enterica [2], the inhibition is 100%. Moreover, the dissociation constant Kd in experiment [9] amounted to 400 nM.

On to `O=C(CC1NCCCC1O)Cn1cnc2cc(Br)c(Cl)cc2c1=O` (stereo unspecified) [HALOFUGINONE], for which the ΔTm in the experiment on Salmonella enterica [1] is -1.5 °C. For the same compound, the MIC in the experiment on Salmonella enterica [3] was 64 µg/mL (≈ 154 µM); in the experiment with Staphylococcus aureus [4] it was 64 µg/mL (≈ 154 µM); in the experiment on Escherichia coli, 128 µg/mL (≈ 309 µM); in the experiment with Enterococcus faecalis, 128 µg/mL (≈ 309 µM); in the experiment with Pseudomonas aeruginosa, 64 µg/mL (≈ 154 µM); in the experiment on Staphylococcus aureus [11], 64 µg/mL (≈ 154 µM). In addition, the inhibition in the experiment on Salmonella enterica [2] amounted to 4%.

As for `CCO[C@H](C)[C@H](N)C(=O)NC/C=C/Cn1cnc2cc(Cl)c(Cl)cc2c1=O`, the thermal shift (ΔTm) in the experiment with Salmonella enterica [1] was 0.2 °C. The inhibition with Salmonella enterica [2] stood at 4%.

With `CC(C)N[C@H](C(=O)NC/C=C/Cn1cnc2cc(Cl)c(Cl)cc2c1=O)[C@@H](C)O`, in the experiment with Salmonella enterica [1], the ΔTm came out at 14.1 °C. Moreover, in [7], the IC50 is 49300 nM. Further, in the experiment on Salmonella enterica [2], the inhibition was 63%.

On to `CC1(C)S[C@@H]2[C@H](NC(=O)[C@H](N)c3ccccc3)C(=O)N2[C@H]1C(=O)O` [AMPICILLIN], for which the MIC came to 1 µg/mL (≈ 2.86 µM) in the experiment with Salmonella enterica [3], 1 µg/mL (≈ 2.86 µM) in the experiment with Escherichia coli and 0.5 µg/mL (≈ 1.43 µM) in the experiment with Pseudomonas aeruginosa.

For the compound `CCN[C@H](C(=O)NC/C=C/Cn1cnc2cc(Cl)c(Cl)cc2c1=O)[C@@H](C)O`, in the experiment on Salmonella enterica [1], the ΔTm came to 22.5 °C. For the same compound, the minimal inhibitory concentration (MIC) with Salmonella enterica [3] worked out at 32 µg/mL (≈ 77.4 µM); in the experiment with Staphylococcus aureus [4], 64 µg/mL (≈ 155 µM); in the experiment on Escherichia coli, 16 µg/mL (≈ 38.7 µM); in the experiment on Enterococcus faecalis, 32 µg/mL (≈ 77.4 µM); with Pseudomonas aeruginosa, 32 µg/mL (≈ 77.4 µM); in the experiment with Staphylococcus aureus [11] it was 32 µg/mL (≈ 77.4 µM). Also, the half-maximal inhibitory concentration (IC50) in experiment [7] came to 960 nM. The inhibition with Salmonella enterica [2] came out at 100%.

In the case of `C[C@@H](O)[C@H](NCCF)C(=O)NC/C=C/Cn1cnc2cc(Cl)c(Cl)cc2c1=O`, in the experiment with Salmonella enterica [1], the ΔTm is 19.1 °C. Further, the MIC in the experiment with Salmonella enterica [3] was 32 µg/mL (≈ 74.2 µM); in the experiment with Staphylococcus aureus [4], 32 µg/mL (≈ 74.2 µM); with Escherichia coli, 32 µg/mL (≈ 74.2 µM); in the experiment on Enterococcus faecalis it was 32 µg/mL (≈ 74.2 µM); in the experiment with Pseudomonas aeruginosa, 64 µg/mL (≈ 148 µM); in the experiment on Staphylococcus aureus [11], 64 µg/mL (≈ 148 µM). Also, in [7], the half-maximal inhibitory concentration (IC50) came out at 2500 nM. The inhibition in the experiment on Salmonella enterica [2] is 99%.

As to `C=CCN[C@H](C(=O)NC/C=C/Cn1cnc2cc(Cl)c(Cl)cc2c1=O)[C@@H](C)O`, in the experiment with Salmonella enterica [1], the ΔTm came to 22.1 °C. In addition, the 50% inhibitory concentration (IC50) in [7] amounted to 1200 nM. The inhibition with Salmonella enterica [2] was determined as 100%.

With `O=C1CC[C@@H](C(=O)NC/C=C/Cn2cnc3cc(Cl)c(Cl)cc3c2=O)N1`, in the experiment on Salmonella enterica [1], the thermal shift (ΔTm) was -0.4 °C. In addition, in the experiment with Salmonella enterica [2], the inhibition worked out at 5%.

As for `C[C@@H](O)[C@H](NCC#N)C(=O)NC/C=C/Cn1cnc2cc(Cl)c(Cl)cc2c1=O`, in the experiment with Salmonella enterica [1], the thermal shift (ΔTm) turned out to be 18.8 °C. Further, the IC50 in experiment [7] was 9600 nM. Besides, the inhibition in the experiment on Salmonella enterica [2] was found to be 93%.

For the compound `C[C@H](O)[C@@H](N)C(=O)NC/C=C/Cn1cnc2cc(Cl)c(Cl)cc2c1=O`, the thermal shift (ΔTm) in the experiment with Salmonella enterica [1] was found to be 0.6 °C. In addition, the inhibition in the experiment on Salmonella enterica [2] came out at 6%.

On to `CN[C@H](CC(C)C)C(=O)N[C@H]1C(=O)N[C@@H](CC(N)=O)C(=O)N[C@H]2C(=O)N[C@H]3C(=O)N[C@H](C(=O)N[C@H](C(=O)O)c4cc(O)cc(O)c4-c4cc3ccc4O)[C@H](O)c3ccc(c(Cl)c3)Oc3cc2cc(c3O[C@@H]2O[C@H](CO)[C@@H](O)[C@H](O)[C@H]2O[C@H]2C[C@](C)(N)[C@H](O)[C@H](C)O2)Oc2ccc(cc2Cl)[C@H]1O` [VANCOMYCIN], for which the minimum inhibitory concentration (MIC) in the experiment with Enterococcus faecalis was 2 µg/mL (≈ 1.38 µM).

In the case of `C[C@@H](O)[C@H](N)C(=O)NS(=O)(=O)c1cccc(-c2ccc3[nH]ncc3c2)c1`, the minimum inhibitory concentration (MIC) with Salmonella enterica [3], in the experiment with Staphylococcus aureus [4], in the experiment with Escherichia coli, with Enterococcus faecalis, with Pseudomonas aeruginosa and with Staphylococcus aureus [11] was over 256 µg/mL throughout.

The values above are taken from ChEMBL document CHEMBL4706597, “Structure-guided optimization and mechanistic study of a class of quinazolinone-threonine hybrids as antibacterial ThrRS inhibitors” (Eur J Med Chem, 2020).
